One data set concerns Bacillus subtilis. The experiment in a line: Antibacterial activity against Bacillus subtilis at 50 mg/disk after 24 to 28 hrs by agar disk diffusion method. Format: functional.
Another data set has as its system Lactococcus lactis. The experiment in a line: Antibacterial activity against Streptococcus lactis at 50 mg/disk after 24 to 28 hrs by agar disk diffusion method. Format: functional.
The test system of another data set is Escherichia coli. The experiment in a line: Antibacterial activity against Escherichia coli at 50 mg/disk after 24 to 28 hrs by agar disk diffusion method. Format: functional.
The subject of another data set is Pseudomonas aeruginosa. Briefly: Antibacterial activity against Pseudomonas aeruginosa at 50 mg/disk after 24 to 28 hrs by agar disk diffusion method. Format: functional.
The subject of another data set is Candida albicans. Briefly: Antifungal activity against Candida albicans at 50 mg/disk after 5 days by agar disk diffusion method. Format: functional.
A further data set has as its system Nakaseomyces glabratus. The experiment in a line: Antifungal activity against Candida glabrata at 50 mg/disk after 5 days by agar disk diffusion method. Format: functional.
The subject of data set [1] is HepG2. The experiment in a line: Antitumor activity against human HepG2 cells xenografted in Swiss albino mouse assessed as increase of mouse survival at 10 ug/kg, ip for 10 days (reference value: 22 +/- 1.90 day). Format: functional.
In data set [2] the test system is HepG2. Briefly: Antitumor activity against human HepG2 cells xenografted in Swiss albino mouse assessed as increase mouse life span at 10 ug/kg, ip for 10 days relative to control. Format: functional.
Data set [3] deals with HeLa. The experiment in a line: Antitumor activity against human HeLa cells xenografted in Swiss albino mouse assessed as increase of mouse survival at 10 ug/kg, ip for 10 days (reference value: 22 +/- 1.90 day). Format: functional.
Data set [4] has as its system HeLa. Briefly: Antitumor activity against human HeLa cells xenografted in Swiss albino mouse assessed as increase mouse life span at 10 ug/kg, ip for 10 days relative to control. Format: functional.
For data set [5], the system named is Mus musculus. Briefly: Acute toxicity in human HepG2 cells xenografted ip dosed Swiss albino mouse assessed as mortality measured up to 2 weeks. Format: organism-based. The note with it: in vivo, 336 h. The method, boiled down: (§1)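 Adult Swiss albino mice were fasted 12 h and randomised into groups of 10. Each group got one i.p. dose from a graded series, given at 1 ml/kg body weight; controls got vehicle alone. Food and water were returned right after dosing. Mortality was followed for up to two weeks, and LD50 was taken as the dose giving 50% mortality.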

Data set [6] deals with Mus musculus. The experiment in a line: Acute toxicity in human HeLa cells xenografted ip dosed Swiss albino mouse assessed as mortality measured up to 2 weeks. Format: organism-based. Particulars: in vivo, 336 h. The method, boiled down:
as §1

On to `CC1(C)CC(=O)C2=C(C1)Nc1nc3[nH]ncn3c(=O)c1C2c1ccc([N+](=O)[O-])cc1` (configuration not stated), for which the “diameter of the inhibition zone (DIZ)” value is listed as 20 mm in the data set on Bacillus subtilis; 20 mm with Lactococcus lactis; 19 mm in the data set on Escherichia coli; 18 mm in the data set with Pseudomonas aeruginosa; 9 mm in the data set with Candida albicans; 9 mm in the data set with Nakaseomyces glabratus. Moreover, the figures for the Survival in the data set on HepG2 [1] and in the data set with HeLa [3] were 31 days and 30 days, respectively. The Activity in the data set on HepG2 [2] is 55%; with HeLa [4] it was 51%. The values for the LD50 in the data set with Mus musculus [5] and with Mus musculus [6] were 100 µg/kg and 98 µg/kg, respectively.
